pIC50: −log10 of the molar value. ≈ marks a conversion by molar mass, not a printed value. One block for each molecule: values may come before it. Calls of active or inactive are those of the source. The calls are words filed in the database; no cut-off is given here.
What was measured:
[1] = Solubility in 0.01N HCl; format: physicochemical
How it was run: (§1)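 Thermodynamic solubility determined in a high-throughput automated format; media 0.01 N HCl, PBS and simulated intestinal fluid.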

[2] = biological target: T1, Transient receptor potential cation channel subfamily V member 1 (Rattus norvegicus, UniProt O35433); assay: Inhibition of rat TRPV1 expressed in CHO cells assessed as acid-induced Ca2+ influx; format: cell-based
[3] = biological target: T1, Transient receptor potential cation channel subfamily V member 1; assay: Inhibition of rat TRPV1 expressed in CHO cells assessed as capsaicin-induced Ca2+ influx; format: cell-based
[4] = Clearance in Sprague-Dawley rat at 1 mg/kg, iv up to 6 hrs; format: ADME, organism-based; parameters: dose 1 mg/kg, route intravenous; conditions: in vivo
[5] = AUC (0 to infinity) in Sprague-Dawley rat at 1 mg/kg, iv up to 6 hrs; format: ADME, organism-based; parameters: time infinity, dose 1 mg/kg, route intravenous; conditions: plasma
[6] = AUC (0-inf) in Sprague-Dawley rat at 5 mg/kg, po up to 8 hrs; format: ADME, organism-based; parameters: time infinity, dose 5 mg/kg, route oral; conditions: plasma
How it was run: (§2)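 Fasted male Sprague-Dawley rats given 5 mg/kg orally as a suspension in 5% Tween 80/Oraplus; plasma sampled up to 8 h.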

[7] = Oral bioavailability in Sprague-Dawley rat at 5 mg/kg; format: ADME, organism-based; conditions: in vivo; how it was run: as §2
[8] = Solubility in SIF; format: physicochemical; how it was run: as §1
[9] = Solubility in PBS; format: physicochemical; how it was run: as §1
[10] = Half life in Sprague-Dawley rat at 1 mg/kg, iv; format: ADME, organism-based; parameters: dose 1 mg/kg, route intravenous; conditions: in vivo
[11] = Volume of distribution in Sprague-Dawley rat at 1 mg/kg, iv up to 6 hrs; format: ADME, organism-based; parameters: dose 1 mg/kg, route intravenous; conditions: in vivo, read-out: Vss
[12] = Half life in Sprague-Dawley rat at 1 mg/kg, iv after 72 hrs; format: ADME, organism-based; parameters: dose 1 mg/kg, route intravenous; conditions: in vivo
[13] = Volume of distribution at steady state in monkey at 1 mg/kg, iv; format: ADME, organism-based, Macaca mulatta; parameters: dose 1 mg/kg, route intravenous; conditions: rhesus monkey, in vivo, read-out: Vss
How it was run: (§3)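 Fed male animals given 1 mg/kg intravenously in 80% PEG-400/H₂O.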

[14] = Oral bioavailability in dog at 3 mg/kg; format: ADME, organism-based, Canis lupus familiaris; conditions: in vivo
How it was run: (§4)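 Fasted male animals dosed orally at 3 mg/kg, vehicle 10% Pluronic F108 in either Oraplus or H₂O.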

[15] = Half life in monkey at 1 mg/kg, iv; format: ADME, organism-based, Macaca mulatta; parameters: dose 1 mg/kg, route intravenous; conditions: rhesus monkey, in vivo; how it was run: as §3
[16] = species on record: Rattus norvegicus; assay: Plasma concentration in rat with capsaicin-evoked paw flinching; format: ADME, organism-based; conditions: in vivo
[17] = Oral bioavailability in monkey at 3 mg/kg; format: ADME, organism-based, Macaca mulatta; conditions: rhesus monkey, in vivo; how it was run: as §4
[18] = Volume of distribution at steady state in Sprague-Dawley rat at 1 mg/kg, iv after 72 hrs; format: ADME, organism-based; parameters: dose 1 mg/kg, route intravenous; conditions: in vivo, read-out: Vss
[19] = Clearance in dog at 1 mg/kg, iv; format: ADME, organism-based, Canis lupus familiaris; parameters: dose 1 mg/kg, route intravenous; conditions: in vivo; how it was run: as §3
[20] = species on record: Rattus norvegicus; assay: Plasma concentration in rat model of CFA-induced inflammation; format: ADME, organism-based; conditions: in vivo
How it was run: (§5)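 Complete Freund's adjuvant injected to induce inflammatory thermal hyperalgesia in rats; oral dose-response, minimum effective dose determined, with corresponding plasma level measured.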

[21] = Half life in dog at 1 mg/kg, iv; format: ADME, organism-based, Canis lupus familiaris; parameters: dose 1 mg/kg, route intravenous; conditions: in vivo; how it was run: as §3
[22] = test system: Rattus norvegicus; assay: Inhibition of capsaicin-induced flinching in rat at 10 mg/kg, po up to 8 hrs; format: functional, organism-based; parameters: dose 10 mg/kg
How it was run: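 Rats given 10 mg/kg orally; capsaicin-induced flinching challenged at intervals up to 8 h after dosing.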

[23] = Clearance in monkey at 1 mg/kg, iv; format: ADME, organism-based, Macaca mulatta; parameters: dose 1 mg/kg, route intravenous; conditions: rhesus monkey, in vivo; how it was run: as §3
[24] = Volume of distribution at steady state in dog at 1 mg/kg, iv; format: ADME, organism-based, Canis lupus familiaris; parameters: dose 1 mg/kg, route intravenous; conditions: in vivo, read-out: Vss; how it was run: as §3
[25] = Clearance in Sprague-Dawley rat at 1 mg/kg, iv after 72 hrs; format: ADME, organism-based; parameters: dose 1 mg/kg, route intravenous; conditions: in vivo
[26] = species on record: Rattus norvegicus; assay: Reduction of thermal hyperalgesia in rat model of CFA-induced inflammation in assessed as minimum effective dose; format: functional; conditions: read-out: MED; how it was run: as §5
[27] = test system: Rattus norvegicus; assay: Suppression of capsaicin-evoked paw flinching in orally dosed rat; format: functional; conditions: po
[28] = AUC (0 to infinity) in Sprague-Dawley rat at 3 mg/kg, po up to 8 hrs; format: ADME, organism-based; parameters: time infinity, dose 3 mg/kg, route oral; conditions: plasma
How it was run: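 Fasted male Sprague-Dawley rats were given a single oral dose of 3 mg/kg as a suspension in 5% Tween 80/Oraplus. Plasma was sampled for up to 8 h, and AUC0-∞ was reported in ng·h/mL.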

T1 sequence (O35433 whole entry): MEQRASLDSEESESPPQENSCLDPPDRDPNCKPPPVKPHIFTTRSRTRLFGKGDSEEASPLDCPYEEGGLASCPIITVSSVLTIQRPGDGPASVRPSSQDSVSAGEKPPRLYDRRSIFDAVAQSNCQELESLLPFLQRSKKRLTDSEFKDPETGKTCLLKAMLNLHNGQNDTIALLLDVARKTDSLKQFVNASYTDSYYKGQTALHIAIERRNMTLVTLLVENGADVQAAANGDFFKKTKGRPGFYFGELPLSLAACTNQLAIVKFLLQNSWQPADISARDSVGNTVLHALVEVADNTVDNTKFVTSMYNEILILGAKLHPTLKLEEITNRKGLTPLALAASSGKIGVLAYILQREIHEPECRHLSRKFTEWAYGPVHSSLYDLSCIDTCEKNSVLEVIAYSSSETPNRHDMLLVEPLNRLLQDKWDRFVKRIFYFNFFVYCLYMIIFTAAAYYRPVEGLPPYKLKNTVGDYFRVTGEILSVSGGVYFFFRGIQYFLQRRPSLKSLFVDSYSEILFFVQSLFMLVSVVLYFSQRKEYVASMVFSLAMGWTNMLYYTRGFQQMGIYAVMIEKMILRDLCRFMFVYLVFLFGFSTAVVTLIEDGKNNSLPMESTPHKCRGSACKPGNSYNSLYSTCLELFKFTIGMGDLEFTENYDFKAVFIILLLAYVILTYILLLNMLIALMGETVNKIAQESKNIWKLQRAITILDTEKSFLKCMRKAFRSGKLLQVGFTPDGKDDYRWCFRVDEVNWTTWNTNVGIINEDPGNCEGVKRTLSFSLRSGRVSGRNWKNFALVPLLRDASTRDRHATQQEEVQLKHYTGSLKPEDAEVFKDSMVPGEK

Compound: CC(=O)Nc1nc2c(Oc3cc(N4CCNCC4)ncn3)cccc2s1
solubility [1]: 173 µg/mL (≈ 467 µM) | pIC50 [2]: < 5.40 | pIC50 [3]: < 5.40

Compound: COc1ccc(C(C)N2CCN(c3cc(Oc4cccc5sc(NC(C)=O)nc45)ncn3)CC2)cc1 (centres undefined)
solubility [1]: ≥ 200 µg/mL

Compound: CC(=O)Nc1nc2c(Oc3cc(N4CCOCC4)ncn3)cccc2s1
solubility [1]: 32 µg/mL (≈ 86.2 µM) | pIC50 [2]: < 5.40 | pIC50 [3]: < 5.40

Compound: CC(=O)Nc1nc2c(Oc3cc(N4CCN(C(c5ccccc5)c5ccccc5)CC4)ncn3)cccc2s1
solubility [1]: 46 µg/mL (≈ 85.7 µM)

Compound: CC(=O)Nc1nc2c(Oc3cc(N4CCN([C@@H](C)c5ccc(F)cc5)CC4)ncn3)cccc2s1
solubility [1]: ≥ 200 µg/mL | AUC(0-inf) [5]: 550 ng·h/mL | AUC(0-inf) [6]: 2550 ng·h/mL | bioavailability [7]: 93% | solubility [8]: 121 µg/mL (≈ 246 µM) | clearance [4]: 30 mL/min/kg | solubility [9]: 31 µg/mL (≈ 62.9 µM) | half-life [10]: 2.5 h | Vd [11]: 5.7 L/kg

Compound: CC(=O)Nc1nc2c(Oc3cc(N4CCN(C(C)c5ccccc5)CC4)ncn3)cccc2s1 (centres undefined)
solubility [1]: ≥ 200 µg/mL | clearance [4]: 65 mL/min/kg

Compound: CC(=O)Nc1nc2c(Oc3cc(N4CCN(Cc5ccccc5)CC4)ncn3)cccc2s1
solubility [1]: ≥ 200 µg/mL

Compound: CC(=O)Nc1nc2c(Oc3cc(N4CCN(C(C)(C)c5ccccc5)CC4)ncn3)cccc2s1
solubility [1]: ≥ 200 µg/mL

Compound: CC(=O)Nc1nc2c(Oc3cc(N4CCN(C(C)c5ccc(F)cc5)CC4)ncn3)cccc2s1 (centres undefined)
solubility [1]: ≥ 200 µg/mL | AUC(0-inf) [5]: 1000 ng·h/mL | AUC(0-inf) [6]: 1800 ng·h/mL | bioavailability [7]: 35% | solubility [8]: 34 µg/mL (≈ 69 µM) | clearance [4]: 18.3 mL/min/kg | solubility [9]: 5 µg/mL (≈ 10.2 µM) | half-life [10]: 2.4 h | Vd [11]: 2.9 L/kg

Compound: CC(=O)Nc1nc2c(Oc3cc(C4=CCC(C(F)(F)F)CC4)ncn3)cccc2s1 (centres undefined)
solubility [1]: 13 µg/mL (≈ 29.9 µM) | pIC50 [2]: 8.62 | pIC50 [3]: 7.57

Compound: CC(=O)Nc1nc2c(Oc3cc(C4CCC(C(F)(F)F)CC4)ncn3)cccc2s1 (centres undefined)
solubility [1]: 5 µg/mL (≈ 11.5 µM) | pIC50 [2]: 8.00 | pIC50 [3]: 6.46

Compound: CC(=O)Nc1nc2c(Oc3cc(N4CCN(C(C)(C)C)CC4)ncn3)cccc2s1
solubility [1]: ≥ 200 µg/mL | pIC50 [2]: < 5.40 | pIC50 [3]: 5.82

More lines, main results first:

solubility [1]: ≥ 200 µg/mL | clearance [4]: 50 mL/min/kg
Compound: CC(=O)Nc1nc2c(Oc3cc(N4CCN(C(C)c5ccccc5F)CC4)ncn3)cccc2s1 (centres undefined)

solubility [1]: ≥ 200 µg/mL | pIC50 [2]: 6.92 | pIC50 [3]: 6.42
Compound: CC(=O)Nc1nc2c(Oc3cc(N4CCN(CC(F)(F)F)CC4)ncn3)cccc2s1

solubility [1]: ≥ 200 µg/mL
Compound: CCC(c1ccccc1)N1CCN(c2cc(Oc3cccc4sc(NC(C)=O)nc34)ncn2)CC1 (centres undefined)

solubility [1]: ≥ 200 µg/mL | pIC50 [2]: 8.74 | AUC(0-inf) [5]: 720 ng·h/mL | AUC(0-inf) [6]: 120 ng·h/mL | bioavailability [7]: 3% | solubility [8]: 121 µg/mL (≈ 223 µM) | clearance [4]: 23.3 mL/min/kg | solubility [9]: 5 µg/mL (≈ 9.22 µM) | pIC50 [3]: 8.30 | half-life [10]: 2.7 h | Vd [11]: 4.5 L/kg
Compound: CC(=O)Nc1nc2c(Oc3cc(N4CCN(C(C)c5ccc(C(F)(F)F)cc5)CC4)ncn3)cccc2s1 (centres undefined)

solubility [1]: 1.5 µg/mL (≈ 3.36 µM) | clearance [4]: 16.7 mL/min/kg
Compound: CC(=O)Nc1nc2c(Oc3cc(N4CCN(c5ccccc5)CC4)ncn3)cccc2s1

solubility [1]: ≥ 200 µg/mL
Compound: CC(=O)Nc1nc2c(Oc3cc(N4CCN(C(C)C)CC4)ncn3)cccc2s1

solubility [1]: ≥ 200 µg/mL | clearance [4]: 53.3 mL/min/kg
Compound: CC(=O)Nc1nc2c(Oc3cc(N4CCN(C(C)c5cccc(F)c5)CC4)ncn3)cccc2s1 (centres undefined)

solubility [1]: 9 µg/mL (≈ 20.6 µM) | pIC50 [2]: 7.72 | pIC50 [3]: 6.48
Compound: CC(=O)Nc1nc2c(Oc3cc(N4CCC(C(F)(F)F)CC4)ncn3)cccc2s1

solubility [1]: ≥ 200 µg/mL | pIC50 [2]: 8.30 | clearance [4]: 25 mL/min/kg | pIC50 [3]: 8.52
Compound: CC(=O)Nc1nc2c(Oc3cc(N4CCN(CC(C)(C)C)CC4)ncn3)cccc2s1

solubility [1]: ≥ 200 µg/mL
Compound: CC(=O)Nc1nc2c(Oc3cc(N4CCN(CCc5ccccc5)CC4)ncn3)cccc2s1

half-life [12]: 3.8 h | Vd [13]: 0.9 L/kg | bioavailability [14]: 83% | half-life [15]: 3.2 h | Cp [16]: 128 ng/mL | bioavailability [17]: 12% | solubility [1]: ≥ 200 µg/mL | AUC(0-inf) [5]: 1200 ng·h/mL | Vd [18]: 2.6 L/kg | clearance [19]: 40 mL/min/kg | Cp [20]: 70 ng/mL | half-life [21]: 2.7 h | AUC(0-inf) [6]: 3100 ng·h/mL | bioavailability [7]: 51% | solubility [8]: 64 µg/mL (≈ 130 µM) | clearance [4]: 13.3 mL/min/kg | clearance [23]: 6.67 mL/min/kg | Vd [24]: 4 L/kg | solubility [9]: 7 µg/mL (≈ 14.2 µM) | half-life [10]: 2.7 h | clearance [25]: 13.8 mL/min/kg | Vd [11]: 2.8 L/kg
Compound: CC(=O)Nc1nc2c(Oc3cc(N4CCN([C@H](C)c5ccc(F)cc5)CC4)ncn3)cccc2s1
Activity [22]: Active | minimal effective dose [26]: 1 mg/kg | ED50 [27]: 1.9 mg/kg

AUC(0-inf) [28]: 12500 ng·h/mL | solubility [1]: < 1 µg/mL | bioavailability [7]: 32% | solubility [9]: < 1 µg/mL | Vd [11]: 1.6 L/kg
Compound: CC(=O)Nc1nc2c(Oc3cc(-c4ccc(C(F)(F)F)cc4)ncn3)cccc2s1 [AMG-517]
